# Laboratory results as given in the M2OR odorant receptor database.
# Biological target: T1, Or1m1 (Mus musculus) (UniProt Q8VFM9)
# T1 sequence (whole entry): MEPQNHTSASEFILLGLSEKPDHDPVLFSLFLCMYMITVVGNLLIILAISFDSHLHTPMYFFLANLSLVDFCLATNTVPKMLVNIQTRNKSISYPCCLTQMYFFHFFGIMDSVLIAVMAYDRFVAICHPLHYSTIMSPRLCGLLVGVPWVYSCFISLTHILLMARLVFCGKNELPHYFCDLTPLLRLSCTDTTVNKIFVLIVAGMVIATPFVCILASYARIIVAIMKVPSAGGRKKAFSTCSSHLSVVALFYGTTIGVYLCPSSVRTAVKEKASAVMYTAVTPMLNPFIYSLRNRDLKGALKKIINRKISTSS
# Settings: stereoisomer not certain
# How it was run: (§1)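 Assay methods differ from source to source, frequently being transient luciferase assays in mammalian cell lines. For each receptor–molecule pair, the label responsive (active) applies when the original authors judged the measured signal statistically different from baseline, and non-responsive (inactive) applies otherwise.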
row,SMILES,odorant receptor agonist call
1,CCCCC(Br)C(=O)O (centres undefined),inactive
2,O=Cc1ccc2c(c1)OCO2,inactive
3,C=CCOC(=O)Cc1ccccc1,inactive
4,CC(C=O)Cc1ccc2c(c1)OCO2 (centres undefined),inactive
5,O=Cc1ccccc1,inactive
6,CSSC,inactive
7,Oc1ccccc1Br,inactive
8,C=C(C)C1CC=C(C=O)CC1 (centres undefined),inactive
9,OCc1ccc2c(c1)OCO2,inactive
10,CCCCCCC(Br)C(=O)O (centres undefined),inactive
11,O=c1cc(O)c2ccccc2o1,inactive
12,Cc1ccc(OC(=O)Cc2ccccc2)cc1,inactive
13,COc1ccc(C=O)cc1,inactive
14,O=CC=Cc1ccccc1,inactive

# Biological target: T2, Or2c1 (Mus musculus) (UniProt P23275)
# T2 sequence (whole entry): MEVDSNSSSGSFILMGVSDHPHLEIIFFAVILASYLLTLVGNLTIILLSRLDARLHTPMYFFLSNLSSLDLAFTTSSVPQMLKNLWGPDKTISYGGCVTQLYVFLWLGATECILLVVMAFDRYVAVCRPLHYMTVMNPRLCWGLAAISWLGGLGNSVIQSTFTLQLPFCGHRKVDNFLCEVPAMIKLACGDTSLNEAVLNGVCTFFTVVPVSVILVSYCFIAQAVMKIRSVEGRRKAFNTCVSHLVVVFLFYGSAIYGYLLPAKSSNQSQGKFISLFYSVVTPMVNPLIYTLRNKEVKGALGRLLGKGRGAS
# Settings: stereoisomer not certain
# How it was run: as §1
row,SMILES,odorant receptor agonist call
1,C=CCc1ccccc1,active
2,C=CCOC(=O)Cc1ccccc1,active
3,O=c1cc(O)c2ccccc2o1,inactive
4,CCC1CCC(=O)O1 (centres undefined),inactive

# Biological target: T3, Or5ar1 (Mus musculus) (UniProt Q8VGS3)
# T3 sequence (whole entry): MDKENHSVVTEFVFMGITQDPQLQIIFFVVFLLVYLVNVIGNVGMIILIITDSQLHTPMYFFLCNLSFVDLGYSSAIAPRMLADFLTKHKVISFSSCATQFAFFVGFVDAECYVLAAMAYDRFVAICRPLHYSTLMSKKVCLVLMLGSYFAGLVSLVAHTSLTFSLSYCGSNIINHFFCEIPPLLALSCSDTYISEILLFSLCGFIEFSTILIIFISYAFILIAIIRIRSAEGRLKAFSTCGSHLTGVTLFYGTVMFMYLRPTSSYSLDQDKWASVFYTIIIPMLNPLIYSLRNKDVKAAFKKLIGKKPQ
# Settings: stereoisomer not certain
# How it was run: as §1
row,SMILES,odorant receptor agonist call
1,C=CCc1ccccc1,inactive
2,CCCCC(Br)C(=O)O (centres undefined),inactive
3,O=Cc1ccc2c(c1)OCO2,inactive
4,C=CCOC(=O)Cc1ccccc1,inactive
5,CC(C=O)Cc1ccc2c(c1)OCO2 (centres undefined),inactive
6,O=Cc1ccccc1,inactive
7,CSSC,inactive
8,Oc1ccccc1Br,inactive
9,C=C(C)C1CC=C(C=O)CC1 (centres undefined),inactive
10,OCc1ccc2c(c1)OCO2,inactive
11,CCCCCCC(Br)C(=O)O (centres undefined),inactive
12,O=c1cc(O)c2ccccc2o1,inactive
13,Cc1ccc(OC(=O)Cc2ccccc2)cc1,inactive
14,COc1ccc(C=O)cc1,inactive
15,CCC1CCC(=O)O1 (centres undefined),inactive
16,O=CC=Cc1ccccc1,inactive

# Biological target: T4, Or5p80 (Mus musculus) (UniProt Q8VG42)
# T4 sequence (whole entry): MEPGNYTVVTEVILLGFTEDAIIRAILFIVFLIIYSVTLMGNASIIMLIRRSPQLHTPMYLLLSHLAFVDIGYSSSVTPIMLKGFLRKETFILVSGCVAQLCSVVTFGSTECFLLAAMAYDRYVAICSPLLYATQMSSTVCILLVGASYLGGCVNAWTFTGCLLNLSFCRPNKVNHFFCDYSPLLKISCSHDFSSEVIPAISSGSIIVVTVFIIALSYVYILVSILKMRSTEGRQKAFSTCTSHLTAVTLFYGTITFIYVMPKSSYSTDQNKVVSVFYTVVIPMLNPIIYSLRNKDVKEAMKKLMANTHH
# Settings: stereoisomer not certain
# How it was run: as §1
row,SMILES,odorant receptor agonist call
1,C=CCc1ccccc1,inactive
2,C=CCOC(=O)Cc1ccccc1,inactive
3,O=c1cc(O)c2ccccc2o1,inactive
4,CCC1CCC(=O)O1 (centres undefined),inactive

# Biological target: T5, Or7a40 (Mus musculus) (UniProt Q9JHB2)
# T5 sequence (whole entry): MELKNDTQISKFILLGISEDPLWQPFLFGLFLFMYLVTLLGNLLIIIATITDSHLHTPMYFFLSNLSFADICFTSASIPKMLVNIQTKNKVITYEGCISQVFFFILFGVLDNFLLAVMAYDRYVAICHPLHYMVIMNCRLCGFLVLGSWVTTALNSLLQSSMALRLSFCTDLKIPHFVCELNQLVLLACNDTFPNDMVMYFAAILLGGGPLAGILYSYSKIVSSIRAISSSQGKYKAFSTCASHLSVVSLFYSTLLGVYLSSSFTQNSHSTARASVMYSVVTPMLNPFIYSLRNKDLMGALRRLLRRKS
# Settings: stereoisomer not certain
# How it was run: as §1
row,SMILES,odorant receptor agonist call
1,C=CCc1ccccc1,inactive
2,C=CCOC(=O)Cc1ccccc1,inactive
3,O=c1cc(O)c2ccccc2o1,inactive
4,CCC1CCC(=O)O1 (centres undefined),inactive

# Biological target: T6, UniProt A2ATE5
# T6 sequence (whole entry): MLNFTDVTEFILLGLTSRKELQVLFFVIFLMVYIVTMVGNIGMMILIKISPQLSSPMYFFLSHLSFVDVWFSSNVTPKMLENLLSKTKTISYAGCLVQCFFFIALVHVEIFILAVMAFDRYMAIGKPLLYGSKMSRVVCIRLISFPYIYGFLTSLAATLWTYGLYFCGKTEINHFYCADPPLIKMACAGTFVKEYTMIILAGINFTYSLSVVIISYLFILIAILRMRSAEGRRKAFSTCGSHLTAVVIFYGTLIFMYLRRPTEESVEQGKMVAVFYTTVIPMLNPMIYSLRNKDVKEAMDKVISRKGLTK
# Settings: stereoisomer not certain
# How it was run: as §1
row,SMILES,odorant receptor agonist call
1,CCCCC(Br)C(=O)O (centres undefined),inactive
2,O=Cc1ccc2c(c1)OCO2,inactive
3,C=CCOC(=O)Cc1ccccc1,inactive
4,CC(C=O)Cc1ccc2c(c1)OCO2 (centres undefined),inactive
5,O=Cc1ccccc1,inactive
6,CSSC,inactive
7,Oc1ccccc1Br,inactive
8,C=C(C)C1CC=C(C=O)CC1 (centres undefined),inactive
9,OCc1ccc2c(c1)OCO2,inactive
10,CCCCCCC(Br)C(=O)O (centres undefined),inactive
11,O=c1cc(O)c2ccccc2o1,inactive
12,Cc1ccc(OC(=O)Cc2ccccc2)cc1,inactive
13,COc1ccc(C=O)cc1,inactive
14,O=CC=Cc1ccccc1,inactive

# Biological target: T7, UniProt A2AVB0
# T7 sequence (whole entry): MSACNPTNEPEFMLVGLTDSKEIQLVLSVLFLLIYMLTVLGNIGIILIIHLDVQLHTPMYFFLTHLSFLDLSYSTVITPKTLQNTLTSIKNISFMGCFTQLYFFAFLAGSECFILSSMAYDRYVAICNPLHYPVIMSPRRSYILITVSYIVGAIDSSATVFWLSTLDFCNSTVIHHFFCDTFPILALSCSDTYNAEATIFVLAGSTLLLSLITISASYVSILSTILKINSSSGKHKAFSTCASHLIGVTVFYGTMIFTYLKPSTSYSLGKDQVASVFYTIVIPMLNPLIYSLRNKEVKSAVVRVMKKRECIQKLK
# Settings: stereoisomer not certain
# How it was run: as §1
row,SMILES,odorant receptor agonist call
1,CCCCC(Br)C(=O)O (centres undefined),inactive
2,O=Cc1ccc2c(c1)OCO2,inactive
3,C=CCOC(=O)Cc1ccccc1,inactive
4,CC(C=O)Cc1ccc2c(c1)OCO2 (centres undefined),inactive
5,O=Cc1ccccc1,inactive
6,CSSC,inactive
7,Oc1ccccc1Br,inactive
8,C=C(C)C1CC=C(C=O)CC1 (centres undefined),inactive
9,OCc1ccc2c(c1)OCO2,inactive
10,CCCCCCC(Br)C(=O)O (centres undefined),inactive
11,O=c1cc(O)c2ccccc2o1,inactive
12,Cc1ccc(OC(=O)Cc2ccccc2)cc1,inactive
13,COc1ccc(C=O)cc1,inactive
14,O=CC=Cc1ccccc1,inactive

# Biological target: T8, UniProt A2AVB5
# T8 sequence (whole entry): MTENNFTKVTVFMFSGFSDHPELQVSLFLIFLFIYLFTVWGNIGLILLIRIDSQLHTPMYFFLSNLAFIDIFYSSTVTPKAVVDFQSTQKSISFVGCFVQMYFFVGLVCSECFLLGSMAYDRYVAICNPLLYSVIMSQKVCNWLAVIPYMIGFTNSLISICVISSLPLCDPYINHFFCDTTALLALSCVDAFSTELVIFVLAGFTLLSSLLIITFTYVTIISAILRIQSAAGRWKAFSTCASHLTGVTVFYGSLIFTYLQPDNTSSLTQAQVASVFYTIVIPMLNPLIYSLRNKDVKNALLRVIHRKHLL
# Settings: stereoisomer not certain
# How it was run: as §1
row,SMILES,odorant receptor agonist call
1,C=CCc1ccccc1,inactive
2,C=CCOC(=O)Cc1ccccc1,inactive
3,O=c1cc(O)c2ccccc2o1,inactive
4,CCC1CCC(=O)O1 (centres undefined),inactive
